Screening data (PubChem)
PPC-1+TRAIL kill = kills PPC-1 cancer cells in the presence of TRAIL. PPC-1 cells + TRAIL, ATPLite viability luminescence. cell killing (% activity), % at 4 µM or 5 µM. 0.41% of 220,000 active;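 active means cell killing above 50% in the first pass at 4 µM, then a duplicate retest at 5 µM averaging 50% or more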;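 further: plate controls were cells with TRAIL plus DMSO for no effect and medium-only wells lacking cells for full effect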
C8 TRAIL sens = sensitizes caspase-8 expressing cells to TRAIL; inhibition (viability loss, TRAIL sensitization), % at 10 µM; AID 624354; NB7+C8 cells + TRAIL, ATPlite viability luminescence; 1% of 360,000 active;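 active means compounds causing at least 50% loss of cell viability in the single-dose screen, relative to plate controls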
FLuc inhib CS = inhibits firefly luciferase, flagging false hits in luciferase inhibition screens; P08659; ATPLite firefly luciferase biochemical luminescence, 10 min; 1.5% of 200,000 active; inhibition, % at 10 µM;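 active means inhibition above about 50% when tested at 10 µM, limit read from the data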
Target sequence (P08659 whole entry, looked up): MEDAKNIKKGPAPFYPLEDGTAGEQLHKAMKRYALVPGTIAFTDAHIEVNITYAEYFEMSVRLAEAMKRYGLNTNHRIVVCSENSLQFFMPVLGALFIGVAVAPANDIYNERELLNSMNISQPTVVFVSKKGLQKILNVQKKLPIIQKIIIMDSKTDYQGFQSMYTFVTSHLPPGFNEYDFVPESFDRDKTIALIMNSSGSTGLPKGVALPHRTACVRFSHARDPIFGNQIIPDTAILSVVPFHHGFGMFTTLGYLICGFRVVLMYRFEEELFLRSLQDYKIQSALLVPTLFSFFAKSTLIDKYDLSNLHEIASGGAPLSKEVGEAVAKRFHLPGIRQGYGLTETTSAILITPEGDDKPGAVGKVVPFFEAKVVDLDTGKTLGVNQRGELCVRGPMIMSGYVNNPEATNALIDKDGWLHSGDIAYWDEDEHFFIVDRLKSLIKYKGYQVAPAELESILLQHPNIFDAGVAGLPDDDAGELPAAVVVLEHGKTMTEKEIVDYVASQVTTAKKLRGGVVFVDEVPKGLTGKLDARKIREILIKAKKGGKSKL
APP 5'UTR act = APP 5'UTR luciferase reporter activation; SH-SY5Y APP 5'UTR luciferase reporter, luminescence; zero percent = DMSO vehicle wells; activation, % at 2 µM; 1% of 190,000 active;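 active means activation above a set limit, based on mean plus 3 SD of controls, cut at about 140% in these data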
FLuc stim CS = firefly luciferase counter-screen for stimulation assays. ATPlite luciferase biochemical, luminescence, 10 min; 0 = ATP-free wells, 1 = DMSO control. activation factor at 10 µM. P08659. 200,000 tested, under 10 active;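 active means luciferase activation factor, scaled between plate controls, of at least 2 with compound at 10 µM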
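Assay system – cell-free luciferase reagent · Medium – PBS-based ATP solution · Dosing – test compounds dosed from 2 mM stocks in 100% DMSO · Timing – 10 min, room temperature · Technique – light output (luminescence) · Measure – luminescence gain marking luciferase activators · Controls – No-ATP low control, compound-free enzyme-plus-ATP high control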
NF-kB neuron act = raises NF-kB expression in human neuronal cells; NF-kB reporter expression; hits give high values; 1.6% of 190,000 active; AID 1239; fold change at 12.5 µM; in the data active means fold change above about 3.3
Numbers without * were called inactive; · = no result given; ! = repeats disagree. Sampled rows, rich in hits. Any-hit rate of the full collection: about 2.2%.

SMILES	PPC-1+TRAIL kill	C8 TRAIL sens	FLuc inhib CS	APP 5'UTR act	FLuc stim CS	NF-kB neuron act
COc1cccc2cc(-c3nc(-c4cccs4)cs3)c(=O)oc12	0	22	-1	105	1	1.3
Cc1ccc(-c2nc3ccccc3[nH]2)s1	47	56*	61*	114	0.4	5.5*
CC1(C)ON=C(c2cccc(F)c2)NC1=O	·	-22	·	·	·	·
c1ccc(CNc2nc(NCCc3ccncc3)c3sccc3n2)cc1	·	33	·	·	·	·
Cc1cccnc1Nc1nc(-c2ccccc2)cs1	·	11	·	·	·	·
Cc1ccc2nc(-c3cc(N)cc(N)c3)oc2c1	28	76*	94*	-38	0.1	0.95
COC(=O)C1=C(C)N(Cc2ccccc2)C(=NCc2cccc(C(F)(F)F)c2)N[C@H]1c1cccc(C(F)(F)F)c1	·	94*	·	·	·	·
CCOC(=O)C1=C(NC(=S)NC(=O)c2ccccc2)c2ccccc2CC1C(C)C (stereo not given)	16	10	-6	-6	1.1	3.7*
CCCCOc1ccc(-c2nc(-c3cccnc3)no2)cc1	31	17	22	175*	0.8	5.2*
O=c1c(-c2ccc3c(c2)OCCO3)coc2cc(OC3OC(CO)C(O)C(O)C3O)ccc12 (stereo not given)	14	54*	·	159*	·	·
CCOc1ccc(-c2nnc(-c3ccccc3)o2)cc1	27	58*	75*	114	0.3	4.2*
Fc1ccc(-c2nc3ccc(Cl)cn3c2Cc2cccc(F)c2)cc1	·	5	·	·	·	·
CC(C)C[C@@H](COCc1cccc(Cl)c1)N1CCN(C(=O)c2ccc(C(F)(F)F)cc2)CCC1=O	·	4	·	·	·	·
CCOC(=O)Cc1cc(=O)n2[nH]c(-c3ccc(Cl)cc3)cc2n1	17	10	57*	6	0.4	1.6
O=C(Nc1nc2ccc(Cl)cc2s1)c1ccc(Br)o1	25	30	30	112	0.7	3.5*
O=C(NCc1ccco1)/C(=C/c1ccc(C(F)(F)F)cc1)c1nc2ccccc2[nH]1	27	2	12	94	0.9	0.71
COC(=O)[C@@]12C[C@@H](CC(=O)NCc3ccccc3)C(=O)N(Cc3ccccc3)C1=CCC(C)(C)C2	·	10	·	·	·	·
COc1ccc(-n2ncc3c(N(C)C4CCCCC4)ncnc32)cc1	·	85*	·	·	·	·
CCOC(=O)N1CCN(CC(=O)Nc2nc3ccccc3s2)CC1	·	-23	·	·	·	·
O=C(Nc1ccc(C(=O)O)cc1)/C(=C\C=C\c1ccccc1)NC(=O)c1ccccc1Br	·	50*	·	·	·	·
Cc1ccnc(NC(=O)Nc2cccc(F)c2)c1	7	20	31	198*	0.7	8.6*
CCN(CC)S(=O)(=O)c1cc(NC(=O)Cn2ncc(Cl)c(Cl)c2=O)ccc1C	17	62*	·	·	·	·
CCCc1c(C(=O)N/N=C/C=C/c2ccccc2)nnn1-c1nonc1N	·	55*	·	·	·	·
Cc1ccc(NC(=O)CSc2nnc(-c3ccncc3)o2)cc1	13	6	-2	9	1	1.1
Cc1c(C(=O)NCc2cccs2)sc(=O)n1Cc1ccc(S(C)(=O)=O)cc1	·	-14	·	·	·	·
SMILES	PPC-1+TRAIL kill	C8 TRAIL sens	FLuc inhib CS	APP 5'UTR act	FLuc stim CS	NF-kB neuron act
Cc1ccc2nc(-c3ccc(NC(=O)COCC(=O)O)cc3)sc2c1	32	23	·	·	·	·
O=C(Nc1ccccc1O)c1c(O)c2c([nH]c1=O)CCCC2	20	35	40	88	0.6	4.5*
COC(=O)c1sc(NC(=S)NC(=O)c2cccc(C)c2)nc1C	13	51*	50	29	0.5	0.86
Cc1ccc(NC(=O)/C=C/c2ccco2)nc1	30	33	62*	-89	0.4	0.89
CCNC(=S)NNC(=O)c1csc2c1CCC(C)C2 (stereo not given)	17	-10	-2	24	1	1.4
Cc1cc(C(=O)COC(=O)c2ccc(O)cc2)c(C)n1Cc1ccco1	-12	11	24	164*	0.8	4.4*
COC(=O)[C@@]12C[C@@H](CC(=O)NCc3ccc(OC)c(OC)c3)C(=O)N(Cc3ccc4c(c3)OCO4)C1=CCC(C)(C)C2	·	10	·	·	·	·
O=C(O)c1ccc(CN2C(=O)c3cccc4c([N+](=O)[O-])ccc(c34)C2=O)cc1	·	58*	·	·	·	·
CC(C)CCN1C(=O)c2ccccc2C1c1nnnn1C(C)C (stereo not given)	·	3	·	·	·	·
c1ccc(Nc2nc(-c3cccs3)cs2)nc1	13	30	68*	181*	0.3	9.6*
Cc1cc(NC(=O)c2ccccc2-c2ccccc2C(=O)O)no1	50*	8	0	43	1	1.2
CCN(CC)c1ccc(NC(=O)c2ccc(Br)o2)cc1	-14	32	53*	178*	0.5	7*
N/C(=N\OC(=O)c1ccc2c(c1)OCO2)c1cccc([N+](=O)[O-])c1	10	4	96*	85	0	3.2
CC1(C(=O)NS(=O)(=O)c2ccc(Br)cc2)CCN1C(=O)CCC1CCCC1 (stereo not given)	·	-6	·	·	·	·
COc1ccc(OC)c(-c2cc(C(=O)N/N=C(\C)c3cccnc3)c3ccccc3n2)c1	·	-4	·	·	·	·
O=C(NCCCc1ccccc1)c1cccc(Br)c1	·	0	·	·	·	·
CC(/C=N/NC(=O)c1ccc(Br)cc1)=C\c1ccccc1	20	16	20	-6	0.8	1.4
COc1cccc(N(C(=O)CCl)C(C(=O)NCCc2ccccc2)c2cccs2)c1 (stereo not given)	35	96*	-7	-4	1.1	0.12
CC(C)c1cc(CNC(=O)CCc2nnc(CCCc3ccccc3)o2)on1	·	-6	-2	27	1	2.3
Oc1ccc(/C=N/Nc2nn3cnnc3c3ccccc23)cc1	34	63*	·	·	·	·
COc1ccc(C(C)NC(=O)C2CCN(CCOc3ccc(Cl)cc3Cl)CC2)cc1OC (stereo not given)	·	17	·	·	·	·
COc1ccccc1OCc1cc(-c2ccccc2)no1	0	6	20	80	0.8	4.3*
COc1ccc(N2C(=S)NC3N2C(=S)NC3(C)c2ccccc2)cc1 (stereo not given)	11	5	-2	55	1	6.7*
O=C(Cc1cccc2ccccc12)N/N=C/c1ccc(Sc2cccc3cccnc23)o1	14	·	-6	-54	1.1	0.7
CC(=O)c1ccc(NC(=O)Nc2ccc(Cl)cc2)cc1	17	9	3	166*	1	3.6*
SMILES	PPC-1+TRAIL kill	C8 TRAIL sens	FLuc inhib CS	APP 5'UTR act	FLuc stim CS	NF-kB neuron act
CC(=O)/C=C1\OCc2cc(OCc3ccccc3)ccc21	·	10	·	·	·	·
Cc1cccc(/C(N)=N/OC(=O)c2cccc3ccccc23)c1	·	92*	·	·	·	·
N#Cc1c(-n2cccc2/C=N/O)sc2c1CCCC2	11	13	-5	7	1	1.1
Brc1ccc(-c2cn3nc4c(nc3n2)CCCC4)cc1	8	-10	41	186*	0.6	2.9
CCCCN(C=O)c1c(CC)nc2ccc(C(=O)NCCc3ccccn3)cn12	·	-2	·	·	·	·
O=S1(=O)N[C@@H](Cc2ccccc2)COc2cccc(N3CCSCC3)c21	·	-12	·	·	·	·
